A selection: hits, their analogues and other compounds. The true share with any hit is near 1.2%.
TDP2 inh: human TDP2 enzyme inhibitors, primary screen, biochemical, epi absorbance, recombinant enzyme | AID 720702, 2013 | hit rate 0.34% among 370,000 | inhibition, % at 12.8 µM | T5PNP hydrolysis, p-nitrophenol absorbance 415 nm;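 active means inhibition above the mean of all tested compounds plus 3 SD, set per campaign, cut at about 25% in these data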;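 further: 0% = DMSO with enzyme and 100% = buffer with substrate but no TDP2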
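Assay system: Recombinant human TDP2 | Quantity: 120 nM TDP2 per well | Incubation: 2 h at 37 °C | Signal: Epi absorbance | Evaluation: Percent inhibition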
SUMO HTRF inh: inhibitors of in vitro SUMOylation cascade, primary screen, biochemical, HTRF, uHTS; HTRF SUMOylation assay, SAE1/SAE2 + UBC9; inhibition, % at 35 µM; hit rate 0.36% among 290,000; SUMO-conjugating enzyme UBC9 (Homo sapiens), P63279; AID 2006, 2009; in the data active means inhibition above about 50%, passing the limit was not always enough
Target sequence (P63279 whole entry, looked up): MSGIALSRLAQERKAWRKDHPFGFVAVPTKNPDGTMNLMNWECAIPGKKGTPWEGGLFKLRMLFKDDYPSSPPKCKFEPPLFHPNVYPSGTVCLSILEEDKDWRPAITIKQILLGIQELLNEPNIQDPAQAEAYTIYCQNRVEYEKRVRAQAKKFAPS
NSD2 HMT inh: NSD2 histone methyltransferase inhibitors, primary screen, biochemical, AlphaScreen, single concentration, set 2 | Histone-lysine N-methyltransferase NSD2 (Homo sapiens), O96028 | NSD2 peptide methylation, 120 min | inhibition, % at 12.5 µM | hit rate 0.54% among 310,000 | AID 743445, 2014; in the data active means inhibition above about 50%
CTSL1 counter: Fasciola hepatica cathepsin L1 inhibitors, primary screen, counter-screen for PFM18AAP inhibitor project, biochemical, QFRET, fluorogenic peptide substrate; inhibition, % at 5.96 µM; AID 1906, 2009; recombinant F. hepatica cathepsin L1, Z-Leu-Arg-MCA fluorescence; hit rate 0.49% among 300,000;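 active means inhibition above the mean of all tested compounds plus 3 SD, set per screening campaign, cut at about 17% in these data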;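 further: 0% = plate median of test compound wells and 100% = 1 µM Z-Phe-Ala-diazomethylketone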
TDP2 inh conf: human TDP2 enzyme inhibitors, retest, confirmation, biochemical, epi absorbance, recombinant enzyme | AID 743263, 2014 | hit rate 22% among 1,100 | inhibition, % at 12.8 µM | absorbance read-out | shares compounds with TDP2 inh; in the data active means inhibition above about 25%;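 further: 0% = vehicle with enzyme and 100% = no enzyme buffer only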
Numbers without * were called inactive; . = no result shown.

SMILES	TDP2 inh	SUMO HTRF inh	NSD2 HMT inh	CTSL1 counter	TDP2 inh conf
CCCCCNc1nc(N2CCCC2)c2c(c1C#N)CCN(C)C2	-13	22	37	2	.
CC1OC(C(C)(C)C)Cc2[nH][nH]c(=O)c21 (configuration not stated)	-5	.	.	.	.
Cc1ccn2c(CNCCCn3cccn3)c(C(=O)N3CCCCCC3)nc2c1	-1	-7	-1	0	.
CCNc1nc(NCC)n2c(SCC(=O)Nc3cc(Cl)ccc3OC)nnc2n1	25*	.	0	-2	-7
CN(C(=O)c1cccc(NC(=O)Cc2ccc(NC(=O)C3CCN(C(=O)CCc4ccccc4)CC3)cc2)c1)C1CCCC1	-2	.	.	.	.
Cc1c(N)cc(N)cc1C(=O)O	31*	49	.	0	6
COC(=O)c1ccc(OCC(O)CNCC(c2ccc(OC)cc2)N(C)C)c(OC)c1 (configuration not stated)	26*	-10	-1	-1	13
O=C(CCl)N1N=C(c2cccs2)CC1c1ccco1 (configuration not stated)	-16	22	8	27*	.
CCN1CCN(CCOCCOc2ccccc2)CC1	28*	0	15	-3	11
CCCCCCCCNS(=O)(=O)CCNC1CC1	-7	.	.	.	.
CCC(C)[C@H](NC(=O)[C@@H]1CSC2c3ccccc3C(=O)N21)C(=O)NCC1CCCO1 (some centres not stated)	-13	13	-10	17*	.
O=[N+]([O-])c1ccc(Oc2ccc(-c3nnco3)cc2)c(Cl)c1	47*	18	2	8	4
COC(=O)c1ccc2cc(OC)c(OC)cc2c1	1	.	-2	.	.
CCCN1CCN(C(=O)c2ccc(F)c(S(=O)(=O)N3CCOCC3)c2)CC1	39*	.	3	.	3
COC(=O)c1ccc(CNC(=O)c2ccc3c(c2)S(=O)(=O)N=C2CCCCCN23)cc1	-2	.	5	.	.
COc1ccc(CNC(=O)O[C@H]2CN(C(=O)OC(C)C)N(C(=O)OC(C)C)[C@@H]3CN(S(=O)(=O)c4ccc(C)cc4)C[C@]23O)cc1OC	-6	.	.	.	.
Cc1ccc(C(=O)c2coc3c2C(=O)C(=O)c2ccccc2-3)cc1	22	29	-3	-1	.
CCN(c1ccccc1)c1cc2ccccc2c(=O)[nH]1	28*	61*	41	51*	76*
CC(NC(=O)C(C)N1CCN(Cc2ccccc2)CC1)c1ccccc1 (configuration not stated)	25*	8	-1	3	-3
CC1CCN(CCCNC(=O)c2ccc(CS(=O)(=O)Cc3ccc(Cl)cc3)o2)CC1	27*	5	3	5	-8
CCCCNc1cc(NC(C)=O)cc2cc(OC)c(OC)cc12	30*	14	.	-1	29*
O=S(=O)(Nc1cc2nc3ccccc3nc2n1Cc1ccccc1)c1ccc(Cl)cc1	107*	100	0	-3	93*
Cc1ccsc1C(=O)N1CCC1(C)C(=O)NS(=O)(=O)c1ccc(C#N)cc1 (configuration not stated)	-4	.	-3	.	.
COc1ccc(/C=C2/C(=O)N(c3ccccc3)N=C2C)cc1Br	70*	32	33	0	27*
Cc1ccc(S(=O)(=O)NCc2ccccc2)cc1C(=O)NCC(=O)Nc1c(C)cccc1C	2	.	-2	.	.
SMILES	TDP2 inh	SUMO HTRF inh	NSD2 HMT inh	CTSL1 counter	TDP2 inh conf
Cc1ccc(NC(=S)N2CCOCC2)cc1	-5	-3	-1	-5	.
O=C1Cc2cc(NS(=O)(=O)c3ccc([N+](=O)[O-])cc3)cc3c2N1CCC3	3	.	13	3	.
CC1=C(C(=O)OCc2ccccc2)C(c2ccsc2)C(C#N)=C(N)O1 (configuration not stated)	5	13	10	-9	.
CC(C)c1cccc(C(C)C)c1NC(=O)CNCC(O)c1ccccc1 (configuration not stated)	26*	4	-5	-3	0
O=C1COc2ccc(C(=O)COC(=O)CCCOc3ccccc3)cc2N1	-1	.	-1	.	.
CC1(C)CC(=O)C=C(Nc2ccc(O)c(C(=O)O)c2)C1	25*	25	2	8	0
